Measured values from different studies.
Observed: metabolic stability
Host: human

Compound | test system | conditions | measurement | value
NCCOCC(=O)N1CCC[C@H](C(=O)NCc2nc(-c3ccc(C(F)(F)F)cc3)cs2)C1 | hepatocytes | 0.5 µM | scaled CLint | < 3.4 mL/min/kg
O=c1c2c([nH]c3cc(OC(F)(F)F)ccc13)CCCC2 | liver microsomes | 1 µM, pH 7.4 | microsomal CLint | 173 µL/min/mg
CCOCC(=O)N1CCC[C@H](C(=O)NCc2nc(-c3ccc(C)nc3)cs2)C1 | hepatocytes | 0.5 µM | scaled CLint | 33 mL/min/kg
C=CCn1c(=O)c2cnc(Nc3ccc(N4CCN(C)CC4)cc3)nc2n1-c1cccc(C(C)(C)O)n1 | liver microsomes |  | scaled CLint | 77 mL/min/kg
COCC(=O)N1CCC[C@H](C(=O)NCc2nc(-c3ccc(C#N)cc3)cs2)C1 | liver microsomes | 0.5 µM | scaled CLint | 12 mL/min/kg
CNc1ccc(C(N)=O)cn1 | hepatocytes | 1 µM, pH 7.4 | hepatocyte CLint | 3 µL/min/10⁶ cells
Cc1cc(S(=O)(=O)N[C@H]2CC[C@H](CN3CCN(c4ccc(NC5CCC(=O)NC5=O)cc4F)CC3)CC2)ccc1Nc1ncc(C(F)(F)F)c(N2CCC[C@](C)(O)C2)n1 (some centres unmarked) | liver microsomes | 1 µM | scaled CLint | < 14 mL/min/kg
C[C@H](O)c1cnc(NS(=O)(=O)c2ccc(Cl)c(Cl)c2)nc1 | hepatocytes | 1 µM | hepatocyte CLint | < 3 µL/min/10⁶ cells
Cc1cc(S(=O)(=O)NC2CCC(CC3CCN(c4ccc(C5CCC(=O)NC5=O)cc4)CC3)CC2)ccc1Nc1ncc(C(F)(F)F)c(N2CCC[C@](C)(O)C2)n1 (some centres unmarked) | liver microsomes | 1 µM | scaled CLint | 17 mL/min/kg
C[C@H](O)c1cnc(NS(=O)(=O)c2ccc(C(F)(F)F)c(Cl)c2)nc1 | hepatocytes | 1 µM | hepatocyte CLint | < 3 µL/min/10⁶ cells
CNS(=O)(=O)c1ccc(Nc2ncc3cc(Cl)c(=O)n(C4CCCC4)c3n2)c(C)c1 | liver microsomes | 1 µM | scaled CLint | 100 mL/min/kg
CCONC(=O)N1CCC[C@H](C(=O)NCc2nc(-c3ccc(C#N)cc3)cs2)C1 | liver microsomes | 0.5 µM | scaled CLint | 11 mL/min/kg
Cc1cc(S(=O)(=O)NC2CC(N3CCN(CC4CCN(c5cccc6c5n(C)c(=O)n6C5CCC(=O)NC5=O)CC4)CC3)C2)ccc1Nc1ncc(C(F)(F)F)c(N2CCC[C@](C)(O)C2)n1 (some centres unmarked) | liver microsomes | 1 µM | scaled CLint | < 14 mL/min/kg
COc1cc(-c2cc(C(C)=O)n3ccccc23)c(OC)cc1Cn1ccnc1 | liver microsomes | pH 7.4 | scaled CLint | 15.6 mL/min/kg
